Calls of active or inactive are those of the source.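 How the source made its calls, unless noted: active means fluorescence slope higher than the sample average by over 3 SD (cut at about -0.22 in these data, passing the limit was not always enough); inactive means the rest.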
How the values were obtained:
[1] = inhibitors of TNFa-induced NFkB p65 translocation, primary screen, imaging, HUVEC, MLSMR starter and 10KST1 sets (AID 438;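 active means inhibition above 20% together with a positive visual image hit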;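 further: compound added about 3h40 before a 20 min TNFalpha stimulation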;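 on inhibition: signal is the nuclear over cytoplasmic p65 intensity ratio per well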); conditions: HUVEC TNFa-induced p65 nuclear translocation; cell count: measured here: nuclei count (cytotoxicity indicator), at 2.08 µM; inhibition: at 2 µM, stronger effect = higher value, 0% TNFa-plus-vehicle, 100% no-TNFa wells
[2] = endothelial E-selectin expression blockers – imaging, HUVEC, immunofluorescence, MLSMR starter and 10KST1 sets, primary screen (AID 487;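 active means visually confirmed hit in the image check and inhibition above 20%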;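 on inhibition: signal is fraction of cell area covered by stained E-selectin grains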;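 on nuclei count: 100% = median nuclei count of all wells on the same plate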); conditions: HUVEC TNFalpha-induced E-selectin immunofluorescence imaging, at 2 µM; inhibition: stronger effect = higher value; nuclei count: measured here: cell number, toxicity
[3] = Primary imaging screen for DUSP6 inhibitors that restore phospho-Erk in transfected HeLa cells, chemical complementation (AID 609;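 active means compounds giving at least 50% inhibition in the cell-based MKP-3 phosphatase rescue imaging test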;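 on inhibition: phospho-Erk level distribution per well compared with pooled transfected vehicle control wells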); conditions: HeLa MKP-3 transfected, phospho-Erk imaging KS statistic, at 10 µM, cells stimulated with TPA for 15 min
[4] = molecular target: Dual specificity protein phosphatase 6 (Homo sapiens) (UniProt Q16828); assay: as above; conditions: HeLa MKP-3 transfected, phospho-Erk imaging KS statistic; at 10 µM; stronger effect = higher value; cells stimulated with TPA for 15 min
Chain of Dual specificity protein phosphatase 6 (Homo sapiens) (Q16828 whole entry, looked up): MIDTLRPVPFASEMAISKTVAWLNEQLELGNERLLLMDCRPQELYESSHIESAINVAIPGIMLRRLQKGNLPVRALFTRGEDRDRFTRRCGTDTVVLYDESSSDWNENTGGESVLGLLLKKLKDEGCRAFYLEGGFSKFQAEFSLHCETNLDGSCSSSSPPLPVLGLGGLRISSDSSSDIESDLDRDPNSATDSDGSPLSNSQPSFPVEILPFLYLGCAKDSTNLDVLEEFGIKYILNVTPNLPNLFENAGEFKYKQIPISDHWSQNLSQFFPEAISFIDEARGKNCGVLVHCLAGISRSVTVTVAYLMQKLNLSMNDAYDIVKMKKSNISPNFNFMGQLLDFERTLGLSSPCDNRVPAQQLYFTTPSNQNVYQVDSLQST

[5] = molecular target: Voltage-gated potassium channel subunit beta-2 (Rattus norvegicus) (UniProt P62483); assay: inhibitors of rat Kvbeta2 reductase activity – biochemical, NADPH fluorescence, primary screen (AID 622); conditions: recombinant KvBeta, 4-cyanobenzaldehyde reduction, at 10 µM, stronger effect = higher value;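 further: slope of raw intensity against log time taken from 70 to 1610 s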
Chain of Voltage-gated potassium channel subunit beta-2 (Rattus norvegicus) (P62483 whole entry, looked up): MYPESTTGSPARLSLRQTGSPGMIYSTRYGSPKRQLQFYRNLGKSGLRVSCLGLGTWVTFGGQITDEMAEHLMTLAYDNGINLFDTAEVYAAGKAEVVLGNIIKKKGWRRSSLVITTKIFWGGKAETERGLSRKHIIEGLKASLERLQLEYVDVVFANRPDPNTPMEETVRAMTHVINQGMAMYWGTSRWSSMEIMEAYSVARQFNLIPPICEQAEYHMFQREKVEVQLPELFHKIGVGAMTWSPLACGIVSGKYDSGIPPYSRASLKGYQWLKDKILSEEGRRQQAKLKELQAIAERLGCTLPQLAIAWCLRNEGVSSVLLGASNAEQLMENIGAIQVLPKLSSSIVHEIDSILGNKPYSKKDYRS

[6] = molecular target: Voltage-gated potassium channel subunit beta-2 (Rattus norvegicus) (UniProt P62483); assay: enhancers of rat Kvbeta2 NADPH turnover – biochemical, NADPH fluorescence, primary screen (AID 623;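 active means NADPH fluorescence slope more negative than the mean of all samples by about 3 SD, 99.7% confidence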;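 further: fluorescence intensity change per second fitted from 20 to 320 s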); conditions: Recombinant KvBeta, NADPH fluorescence decrease slope, 10 min; at 10 µM; stronger effect = lower value
[7] = molecular target: Alpha-2C adrenergic receptor (Homo sapiens) (UniProt P18825); assay: compounds altering alpha2C-coupled GIRK flux – cell-based, HEK293 alpha2C/GIRK1/2, thallium flux, primary screen (AID 624;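 active means fluorescence slope after compound addition differing from the mean of all screened samples at 99.7% confidence, in either direction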;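 further: slope of fluorescence ratio to pre-addition baseline per second over 15 to 24 s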); conditions: thallium flux BTC fluorescence, at 10 µM, actives lie on both sides
Chain of Alpha-2C adrenergic receptor (Homo sapiens) (P18825 whole entry, looked up): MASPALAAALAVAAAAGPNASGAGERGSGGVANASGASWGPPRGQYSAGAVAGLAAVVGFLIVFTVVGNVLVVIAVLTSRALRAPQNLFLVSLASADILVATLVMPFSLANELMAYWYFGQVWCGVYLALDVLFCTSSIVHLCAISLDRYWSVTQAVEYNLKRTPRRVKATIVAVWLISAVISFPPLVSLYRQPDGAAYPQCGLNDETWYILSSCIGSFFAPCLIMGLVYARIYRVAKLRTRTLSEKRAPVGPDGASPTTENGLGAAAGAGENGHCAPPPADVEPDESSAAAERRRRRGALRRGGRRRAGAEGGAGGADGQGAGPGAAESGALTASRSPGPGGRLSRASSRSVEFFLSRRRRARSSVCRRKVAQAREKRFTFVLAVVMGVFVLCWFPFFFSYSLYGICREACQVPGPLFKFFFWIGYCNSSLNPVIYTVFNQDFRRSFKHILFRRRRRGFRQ

[8] = inhibitors of larval lipid processing in zebrafish, primary screen, whole organism, PED6 fluorescence, gall bladder and intestine (AID 686;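 active means a full or partial loss of lipid-probe fluorescence in the fish gall bladder, intestine or both, judged by eye; inactive means no fluorescence loss, or compound toxic to the fish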;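 further: larvae 5 to 7 days old with five fish per well; signal comes from phospholipase A2 cleavage of quenched PED6 carried via bile; overnight exposure to compound and PED6 before scoring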); conditions: Zebrafish larvae PED6 lipid processing, fluorescence scoring; screened at 20 µM (by protocol)
How it was run: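 System: live zebrafish larvae aged 5-7 days, whole organism; measure: graded gall bladder and intestinal fluorescence inhibition per well; incubation: overnight exposure; reagent: ingested quenched lipid PED6 at 100 nM; signal: By-eye fluorescence microscopy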

[9] = loss of swimming-algae plug formation – whole organism, Chlamydomonas reinhardtii, WT vs cilia-less mutant, absorbance, 96-well, primary screen (AID 463189;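 active means inhibition at or above 50% relative to wild type and mutant plate controls; inactive means inhibition below 50%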;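 further: 0% = wild type cc124 cells in DMSO and 100% = ciliumless bld1 mutant cells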); conditions: Chlamydomonas reinhardtii gravitaxis, OD600 absorbance, 2 days; at 10 µM; stronger effect = higher value
[10] = measured here: cell density z-score
[11] = measured here: nuclear c-Myc green intensity z-score
[12] = measured here: nuclear pErk red intensity z-score, stronger effect = higher value

SMILES	cell count [1]	inhibition [1]	inhibition [2]	nuclei count [2] [%]	z-score [3, 10]	z-score [3, 11]	z-score [3, 12]	inhibition [4]	fluorescence slope [5]	NADPH fluorescence slope [6]	slope [7]	outcome [8]	inhibition [9]
N/C(CCN1CCCCC1)=N/O	582	-29.9% (inactive)	25.5% (inactive)	169	0.685	-0.291	-0.968	-4.27% (inactive)	-0.418 (inactive)	-9.2e-06 (inactive)	0.00552 (inactive)	inactive	12.2% (inactive)
COC(=O)CNc1nc(-c2cccnc2)nc2ccccc12	543	-5.9% (inactive)	-23.5% (inactive)	156	-0.375	1.95	0.774	-11.9% (inactive)	-0.327 (inactive)	8.2e-06 (inactive)	0.0052 (inactive)	inactive	-0.905% (inactive)
Cc1nnc(C)n1/N=C/c1cccn1C	300	-9.7% (inactive)	-14.9% (inactive)	136	-0.977	2.09	-1.42	3.5% (inactive)	-0.412 (inactive)	-0.00014 (inactive)	0.00647 (inactive)	inactive	-5.16% (inactive)
CCOC(=O)c1[nH]c2ccc(OC)cc2c1NC(=O)CCN1CCN(Cc2ccccc2)CC1	541	-11.2% (inactive)	-92.4% (inactive)	165	1.87	1.32	-0.24	1.12% (inactive)	-0.173 (inactive)	-2.9e-05 (inactive)	0.00459 (inactive)	inactive	16.3% (inactive)
Cn1c(OCc2ccco2)nc2c1c(=O)n(Cc1ccc(Cl)c(Cl)c1)c(=O)n2C	642	-4.4% (inactive)	12.6% (inactive)	136	1.05	0.078	-0.436	0.671% (inactive)	-0.521 (inactive)	-4.1e-05 (inactive)	0.00511 (inactive)	inactive	-1.38% (inactive)
CC1(C)CC(=O)C(CCCN2C(=O)c3ccccc3C2=O)C(=O)C1	527	0.1% (inactive)	10.1% (inactive)	93.2	-0.253	0.312	-1.11	-5.26% (inactive)	-0.379 (inactive)	-1.5e-05 (inactive)	0.00431 (inactive)	inactive	18% (inactive)
COc1cccc(-c2nnc3sc(-c4ccccc4)nn23)c1	659	1.9% (inactive)	-40.1% (inactive)	160	-2.38	2.05	2	-15% (inactive)	-0.424 (inactive)	-0.000144 (inactive)	0.00489 (inactive)	inactive	-5.58% (inactive)
Cc1c(/C(O)=C2/C(=O)C(=O)N(CCCN3CCOCC3)C2c2ccncc2)cnn1-c1ccccc1 (stereo unspecified)	518	8.4% (inactive)	-181% (inactive)	149	0.69	0.756	-0.189	8.76% (inactive)	-0.552 (inactive)	-1.5e-05 (inactive)	0.00511 (inactive)	inactive	15.5% (inactive)
O=C1OC(Nc2ccc(Br)cn2)c2ccccc21 (stereo unspecified)	388	2.6% (inactive)	47.2% (inactive)	94.3	-0.833	-0.569	0.497	-8.27% (inactive)	-0.44 (inactive)	-1.7e-06 (inactive)	0.00494 (inactive)	inactive	-9.02% (inactive)
COc1cc(C2C(C#N)=C(N)Oc3cc(C)n(CCc4ccccc4)c(=O)c32)cc2c1OCO2 (stereo unspecified)	331	-2.4% (inactive)	-42.5% (inactive)	165	-0.617	1.54	1.26	11.4% (inactive)	-0.433 (inactive)	-0.000158 (inactive)	0.00471 (inactive)	inactive	11.9% (inactive)
CCCCOc1ccccc1/C=c1/sc2nc(-c3oc4ccccc4c3C)nn2c1=O	431	0.7% (inactive)	-36.7% (inactive)	128	0.907	2.04	-0.0877	2.46% (inactive)	-0.325 (inactive)	-1e-05 (inactive)	0.00462 (inactive)	inactive	-7.58% (inactive)
CCOC(=O)CC(=O)CSc1nc(N)c(C#N)c(-c2ccc(Cl)cc2)c1C#N	405	-9.9% (inactive)	-43.1% (inactive)	99.2	1.08	-0.959	-2.04	-6.48% (inactive)	-0.318 (inactive)	1.7e-05 (inactive)	0.00603 (inactive)	inactive	-7.76% (inactive)
Nc1c(C(=O)NCC2CCCO2)c2nc3ccccc3nc2n1/N=C/c1ccncc1 (stereo unspecified)	470	-2.9% (inactive)	-109% (inactive)	110	1.93	-0.485	0.517	22.8% (inactive)	-0.507 (inactive)	-3.7e-05 (inactive)	0.00723 (inactive)	inactive	-25.5% (inactive)
c1ccc(OCc2nn3c(C4CCCCC4)nnc3s2)cc1	633	-8.1% (inactive)	-110% (inactive)	167	-0.542	-0.363	1.81	-6.06% (inactive)	-0.434 (inactive)	-0.000186 (inactive)	0.00482 (inactive)	inactive	-1.22% (inactive)
c1cncc(-c2nnc3sc(C4CCCCC4)nn23)c1	507	-5.5% (inactive)	-138% (inactive)	106	0.167	-0.011	0.328	8.31% (inactive)	-0.442 (inactive)	1.1e-05 (inactive)	0.00837 (inactive)	inactive	91.8% (active)
COC(=O)C1=C(N)Oc2cc(C)oc(=O)c2C1c1ccncc1 (stereo unspecified)	346	-2.7% (inactive)	29.3% (inactive)	149	-0.595	-0.189	1.46	-2.59% (inactive)	-0.404 (inactive)	-0.000149 (inactive)	0.00558 (inactive)	active; weak signal in gallbladder and intestine	28.1% (inactive)
CN1C(=S)SC(N(O)C(=O)Nc2ccccc2)C1(C)C (stereo unspecified)	486	8.3% (inactive)	-95.4% (inactive)	168	0.407	-0.73	0.0884	7.73% (inactive)	-0.52 (inactive)	-0.000109 (inactive)	0.00576 (inactive)	inactive	-9.05% (inactive)

Reference: PubChem BioAssay
